From ChEMBL document CHEMBL1250541, “20-Aminosteroids as a novel class of selective and complete androgen receptor antagonists and inhibitors of prostate cancer cell growth” (Bioorg Med Chem, 2010) come the findings set out here.

Calls of active or inactive are those of the source. The calls are words filed in the database; no cut-off is given here.

The subject of assay [1] is LNCaP. Put plainly: Cytotoxicity against human LNCAP cells at 10 uM after 2 days. The class given is functional, cell-based. A digest of the protocol: (§1)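 Cells seeded in triplicate in 6-well plates at 25 × 10³ (LNCaP) or 5 × 10³ (PC3) per well in medium with 5% FCS. After 2 days they were treated with DMSO or compounds, with medium and compound renewed every second/third day. Cells were counted on the indicated days and normalized to day 0. Atraric acid served as positive control.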

In assay [2] the target is T1, Androgen receptor (Homo sapiens) (UniProt P10275).
T1 sequence (whole entry): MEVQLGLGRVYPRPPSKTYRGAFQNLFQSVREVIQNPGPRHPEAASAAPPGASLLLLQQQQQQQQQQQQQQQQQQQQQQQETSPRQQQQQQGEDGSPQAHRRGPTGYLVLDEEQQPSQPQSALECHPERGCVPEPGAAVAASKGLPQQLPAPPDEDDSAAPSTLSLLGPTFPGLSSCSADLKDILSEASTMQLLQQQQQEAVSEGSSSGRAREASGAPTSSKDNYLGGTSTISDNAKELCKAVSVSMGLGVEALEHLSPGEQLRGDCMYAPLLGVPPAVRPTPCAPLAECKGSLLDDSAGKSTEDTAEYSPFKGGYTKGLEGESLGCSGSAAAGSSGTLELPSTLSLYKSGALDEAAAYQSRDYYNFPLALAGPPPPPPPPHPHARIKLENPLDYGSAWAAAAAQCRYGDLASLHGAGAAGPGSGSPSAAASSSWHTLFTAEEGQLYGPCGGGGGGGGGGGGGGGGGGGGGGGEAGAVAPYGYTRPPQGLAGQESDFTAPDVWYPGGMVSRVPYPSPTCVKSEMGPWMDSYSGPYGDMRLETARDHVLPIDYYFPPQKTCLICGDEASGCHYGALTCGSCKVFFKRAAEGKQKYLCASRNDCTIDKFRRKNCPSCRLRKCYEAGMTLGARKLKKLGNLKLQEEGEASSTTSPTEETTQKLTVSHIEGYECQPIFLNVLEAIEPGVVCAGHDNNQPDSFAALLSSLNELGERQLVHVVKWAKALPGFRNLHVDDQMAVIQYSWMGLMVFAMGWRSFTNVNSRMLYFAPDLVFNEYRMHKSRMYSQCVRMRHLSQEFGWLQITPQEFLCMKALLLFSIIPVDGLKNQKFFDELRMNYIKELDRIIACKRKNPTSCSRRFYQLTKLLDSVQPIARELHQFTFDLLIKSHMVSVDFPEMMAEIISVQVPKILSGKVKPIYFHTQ
Put plainly: Agonist activity at human androgen receptor expressed in human CV1 cells assessed as induction of receptor-mediated transactivation by MMTV-luciferase reporter gene assay. The following applies: CV-1. The class given is functional, cell-based. A digest of the protocol:
(§2)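 CV1 cells seeded at 1.2 × 10⁵ per well in DMEM with 5% charcoal-stripped serum, CaPO₄-transfected 18 h later with MMTV-luciferase reporter, human AR (wild type or T877A) expression vector and CMV-β-galactosidase control. After 24 h, medium was replaced with compounds alone or R1881. Cells were harvested 96 h later. Luciferase was normalized to β-gal (RLU). Duplicates, repeated at least twice.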

Assay [3] relates to Androgen receptor (Homo sapiens), P10275 [T878A]. Put plainly: Agonist activity at human androgen receptor T877A mutant expressed in human CV1 cells assessed as induction of receptor-mediated transactivation by MMTV-luciferase reporter gene assay. The format is functional, cell-based. The following applies: CV-1. A digest of the protocol:
as §2

The target in a further assay is T2, Androgen receptor (Homo sapiens, UniProt P10275).
T2 sequence (P10275 whole entry): T1 sequence (whole entry)
Put plainly: Antagonist activity at human androgen receptor expressed in human CV1 cells assessed as inhibition of receptor-mediated transactivation by MMTV-luciferase reporter gene assay. The class given is functional, cell-based, CV-1. On the technique in general: A reporter such as luciferase makes a cellular process visible.

Assay [4] concerns the target T1, Androgen receptor (Homo sapiens). Kind of assay: Antagonist activity at human androgen receptor expressed in human CV1 cells assessed as inhibition of receptor-mediated transactivation at 1 uM by MMTV-luciferase reporter gene assay. The format is functional, cell-based. The settings on record: CV-1. A digest of the protocol:
(§3)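 CV1 cells in DMEM with 5% charcoal-stripped serum, transfected by CaPO₄ with MMTV-luciferase, wild-type or T877A human AR vector and CMV-β-galactosidase. Compounds were added together with the agonist R1881 24 h post-transfection. After a further 96 h, luciferase was read and normalized to β-gal activity as RLU. Duplicates, repeated at least twice. NBBS antagonist and DMSO served as controls.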

Assay [5] deals with Androgen receptor (Homo sapiens), P10275 [T878A]. Put plainly: Antagonist activity at human androgen receptor T877A mutant expressed in human CV1 cells assessed as inhibition of receptor-mediated transactivation at 1 uM by MMTV-luciferase reporter gene assay. The settings on record: CV-1. The format is functional, cell-based. A digest of the protocol:
as §3

Assay [6] addresses T1, Androgen receptor (Homo sapiens). Put plainly: Antagonist activity at human androgen receptor in human LNCAP cells assessed as inhibition of PSA mRNA expression by RT-PCR. The format is functional, cell-based. A digest of the protocol:
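LNCaP cells treated with or without androgens plus compounds at 10 µM. DMSO-treated cells served as control. PSA mRNA was normalized to beta-actin expression.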

The subject of a further assay is PC-3. Put plainly: Cytotoxicity against human PC3 cells after 2 days. The format is functional, cell-based. A digest of the protocol: as §1
In assay [7] the test system is LNCaP. Kind of assay: Induction of senescence in human LNCAP cells assessed as beta galactosidase activity after 3 days. The class given is functional, cell-based.
The test system of assay [8] is Androgen receptor (Homo sapiens), P10275 [T878A]. Put plainly: Antagonist activity at human androgen receptor T877A mutant expressed in human CV1 cells assessed as inhibition of receptor-mediated transactivation by MMTV-luciferase reporter gene assay. The class given is functional, cell-based. The following applies: CV-1. A digest of the protocol:
as §3

Chain of Androgen receptor (Homo sapiens), P10275 [T878A] (P10275 whole entry T878A): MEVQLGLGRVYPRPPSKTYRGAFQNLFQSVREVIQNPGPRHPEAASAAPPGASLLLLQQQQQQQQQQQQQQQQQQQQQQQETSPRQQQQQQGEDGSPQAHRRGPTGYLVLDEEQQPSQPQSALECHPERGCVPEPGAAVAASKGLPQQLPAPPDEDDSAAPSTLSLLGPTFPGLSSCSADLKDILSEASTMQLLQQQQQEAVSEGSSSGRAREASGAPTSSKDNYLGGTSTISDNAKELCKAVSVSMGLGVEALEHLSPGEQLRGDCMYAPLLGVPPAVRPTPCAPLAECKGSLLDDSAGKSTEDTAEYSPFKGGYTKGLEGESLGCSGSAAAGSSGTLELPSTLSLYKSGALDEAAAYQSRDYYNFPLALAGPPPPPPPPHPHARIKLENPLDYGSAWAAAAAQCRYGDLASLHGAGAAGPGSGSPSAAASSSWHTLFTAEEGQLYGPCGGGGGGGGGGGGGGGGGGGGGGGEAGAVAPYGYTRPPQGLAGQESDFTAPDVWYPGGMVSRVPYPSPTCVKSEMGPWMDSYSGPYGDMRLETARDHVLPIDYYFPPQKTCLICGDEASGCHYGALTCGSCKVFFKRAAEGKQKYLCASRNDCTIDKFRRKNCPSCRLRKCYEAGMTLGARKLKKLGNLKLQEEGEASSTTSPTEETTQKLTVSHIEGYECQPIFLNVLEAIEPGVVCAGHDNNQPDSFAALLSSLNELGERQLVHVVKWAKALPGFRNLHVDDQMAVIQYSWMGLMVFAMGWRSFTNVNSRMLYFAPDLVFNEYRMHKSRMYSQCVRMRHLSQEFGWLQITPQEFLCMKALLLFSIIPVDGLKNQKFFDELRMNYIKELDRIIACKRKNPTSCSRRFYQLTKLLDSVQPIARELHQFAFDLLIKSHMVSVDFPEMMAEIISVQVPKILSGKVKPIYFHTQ

Regarding `COC(=O)c1c(C)cc(O)c(C)c1O`, the result in the assay on LNCaP [1] was Active.
Turning to `C=CC[C@](C)(N)[C@H]1CC[C@H]2[C@@H]3CC=C4C[C@@H](O)CC[C@]4(C)[C@H]3CC[C@@]21C`, in assay [2], the result was inactive. Moreover, in [3], the outcome was Active.
With `C=CC[C@@](C)(N)[C@H]1CC[C@H]2[C@@H]3CC=C4C[C@@H](O)CC[C@]4(C)[C@H]3CC[C@@]21C`, in assay [2], the outcome was inactive. In addition, in assay [3], the result was Active.
As to `C[C@]12CC[C@H]3[C@@H](CC=C4C[C@@H](O)CC[C@@]43C)[C@@H]1CC[C@@H]2[C@]1(C)CC=CC(=O)N1`, the result (in [2]; in assay [3]; with PC-3) was inactive. Further, the IC50 on Androgen receptor worked out at 3000 nM. Further, the result (in assay [4]; in [5]; in assay [6]; with LNCaP [1]; in the assay on LNCaP [7]) was Active.
As to `C[C@]12CC[C@H]3[C@@H](CC=C4C[C@@H](O)CC[C@@]43C)[C@@H]1CC[C@@H]2[C@](C)(N)Cc1ccccc1`, in assay [2], the result was inactive.
With `C[C@]12CC[C@H]3[C@@H](CCC4=CC(=O)CC[C@@]43C)[C@@H]1CC[C@@H]2[C@]1(C)CC=CC(=O)N1`, in assay [2], the result was inactive. Further, at Androgen receptor, the IC50 was 500 nM.
Consider `C[C@]12CC[C@H]3[C@@H](CC=C4C[C@@H](O)CC[C@@]43C)[C@@H]1CC[C@@H]2[C@@]1(C)CC=CC(=O)N1`, for which the result in assay [2] and in [3] was inactive. Further, the IC50 at Androgen receptor came out at 2000 nM. Further, the result in [8] and in [6] was Active.
Turning to `C=CC(C)[C@@](C)(N)[C@H]1CC[C@H]2[C@@H]3CC=C4C[C@@H](O)CC[C@]4(C)[C@H]3CC[C@@]21C` (some centres undefined), the outcome in assay [2] was inactive. Further, the outcome in [3] was Active.

By IC50 is commonly meant the concentration that gives 50% inhibition.
